Assay results from ChEMBL document CHEMBL3994636, “New tools in nucleoside toolbox of tick-borne encephalitis virus reproduction inhibitors” (Bioorg Med Chem Lett, 2017).
The source made the active and inactive calls. No cut-off for these calls is given here.

Legend:
[1] = system: Tick-borne encephalitis virus; assay: Antiviral activity against […] Absettarov infected in PEK cells assessed as inhibition of viral reproduction at 50 uM preincubated with virus for 1 hr followed by addition to PEK cells measured after 1 hr by gentian violet staining based plaque reduction assay relative to control; assay type: functional
[2] = system: Tick-borne encephalitis virus; assay: Antiviral activity against […] Absettarov infected in PEK cells assessed as inhibition of viral reproduction preincubated with virus for 1 hr followed by addition to PEK cells measured after 1 hr by gentian violet staining based plaque reduction assay; assay type: functional, cell-based
[3] = Cytotoxicity against PEK cells after 7 days; assay type: cell-based, Sus scrofa; settings: pig
[4] = Cytotoxicity against PEK cells after 24 hrs; assay type: cell-based, Sus scrofa; settings: pig
Summary of the method: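 PEK (porcine embryo kidney) cells were exposed to compound at 50 μM for 24 h and examined for cytotoxicity.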

OC[C@H]1O[C@@H](n2cnc3c(NCc4ccco4)ncnc32)[C@H](O)[C@@H]1O [KINETIN RIBOSIDE]
inhibition [1]: inactive
EC50 [2]: > 50 µM

C[C@@]1(O)[C@@H](CO)O[C@@H](n2ccc(=O)[nH]c2=O)[C@@H]1O
inhibition [1]: inactive
EC50 [2]: > 50 µM

OC/C=C\CNc1ncnc2c1ncn2[C@@H]1O[C@H](CO)[C@@H](O)[C@H]1O
inhibition [1]: inactive
EC50 [2]: > 50 µM

CC(C)=CCNc1ncnc2c1ncn2[C@@H]1O[C@H](CO)[C@@H](O)[C@H]1O [RIBOPRINE]
inhibition [1]: inactive
EC50 [2]: > 50 µM

c1ccc(CNc2ncnc3nc[nH]c23)cc1 [6-BENZYLAMINOPURINE]
CC50 at 168 h [3]: > 50 µM
CC50 at 24 h [4]: > 50 µM

OC[C@H]1O[C@@H](n2cnc3c(NCc4c5ccccc5cc5ccccc45)ncnc32)[C@H](O)[C@@H]1O
CC50 at 168 h [3]: > 50 µM
inhibition at 50 µM [1]: 50%
EC50 [2]: 15 µM
CC50 at 24 h [4]: > 50 µM

OC[C@H]1O[C@@H](n2cnc3c(NCc4ccccc4)ncnc32)[C@H](O)[C@@H]1O [N6-BENZYLADENOSINE]
CC50 at 168 h [3]: > 50 µM
inhibition [1]: inactive
EC50 [2]: > 50 µM
CC50 at 24 h [4]: > 50 µM

CC1(C)[C@H]2CC=C(CNc3ncnc4c3ncn4[C@@H]3O[C@H](CO)[C@@H](O)[C@H]3O)[C@@H]1C2
inhibition [1]: inactive
EC50 [2]: > 50 µM

O=C(Nc1ccn(C2O[C@H](CO)[C@@H](O)[C@H]2O)c(=O)n1)c1ccccc1 (stereo partly specified)
inhibition [1]: inactive
EC50 [2]: > 50 µM

CC(C)=CCC/C(C)=C\CNc1ncnc2c1ncn2[C@@H]1O[C@H](CO)[C@@H](O)[C@H]1O
inhibition [1]: inactive
EC50 [2]: > 50 µM

OC[C@H]1O[C@@H](n2cnc3c(NC/C=C/c4ccccc4)ncnc32)[C@H](O)[C@@H]1O
inhibition [1]: inactive
EC50 [2]: > 50 µM

Cc1cn([C@@H]2O[C@H](CO)[C@@](C)(O)[C@H]2O)c(=O)[nH]c1=O
inhibition [1]: inactive
EC50 [2]: > 50 µM

c1ccc(CNc2ncnc3[nH]cnc23)cc1 [6-BENZYLAMINOPURINE]
inhibition [1]: inactive
EC50 [2]: > 50 µM

C[n+]1cn([C@@H]2O[C@H](CO)[C@@H](O)[C@H]2O)c2nc(N)nc([O-])c21
inhibition [1]: inactive
EC50 [2]: > 50 µM

Cn1cnc2c(ncn2[C@@H]2O[C@H](CO)[C@@H](O)[C@H]2O)c1=N
inhibition [1]: inactive
EC50 [2]: > 50 µM

C[C@@]1(O)[C@@H](CO)O[C@@H](n2ccc(N)nc2=O)[C@@H]1O
inhibition [1]: inactive
EC50 [2]: > 50 µM

OC[C@H]1O[C@@H](n2cnc3c(NC4CCCCC4)ncnc32)[C@H](O)[C@@H]1O
inhibition [1]: inactive
EC50 [2]: > 50 µM

CC(C)[Si](OC[C@H]1O[C@@H](n2cnc3c(NCc4ccccc4)ncnc32)[C@H](O)[C@@H]1O)(C(C)C)C(C)C
CC50 at 168 h [3]: > 50 µM
inhibition at 50 µM [1]: 50%
EC50 [2]: 5 µM
CC50 at 24 h [4]: > 50 µM

CC(C)C(=O)Nc1nc2c(ncn2[C@@H]2O[C@H](CO)[C@@H](O)[C@H]2O)c(=O)[nH]1
inhibition [1]: inactive
EC50 [2]: > 50 µM

CC(C)=CCC/C(C)=C/CNc1ncnc2c1ncn2[C@@H]1O[C@H](CO)[C@@H](O)[C@H]1O
inhibition [1]: inactive
EC50 [2]: > 50 µM

C=CCC#CCNc1ncnc2c1ncn2[C@@H]1O[C@H](CO)[C@@H](O)[C@H]1O
inhibition [1]: inactive
EC50 [2]: > 50 µM

O[C@@H]1[C@H](O)[C@@H](COC(c2ccccc2)(c2ccccc2)c2ccccc2)O[C@H]1n1cnc2c(NCc3ccccc3)ncnc21
CC50 at 168 h [3]: 9 µM
inhibition at 50 µM [1]: 50%
EC50 [2]: 2 µM
CC50 at 24 h [4]: > 50 µM

C[C@@]1(O)[C@@H](CO)O[C@@H](n2cnc3c(=O)[nH]c(N)nc32)[C@@H]1O
inhibition [1]: inactive
EC50 [2]: > 50 µM

OC[C@H]1O[C@@H](n2cnc3c(NCC#Cc4ccccc4)ncnc32)[C@H](O)[C@@H]1O
inhibition [1]: inactive
EC50 [2]: > 48 µM

OC[C@H]1O[C@@H](n2cnc3c(NCc4ccc5ccccc5c4)ncnc32)[C@H](O)[C@@H]1O
inhibition [1]: inactive
EC50 [2]: > 50 µM

C=C(C)[C@@H]1CC=C(CNc2ncnc3c2ncn3[C@@H]2O[C@H](CO)[C@@H](O)[C@H]2O)CC1
inhibition [1]: inactive
EC50 [2]: > 50 µM

CC(C)(C)[Si](C)(C)OC[C@H]1O[C@@H](n2cnc3c(NCc4ccccc4)ncnc32)[C@H](O)[C@@H]1O
CC50 at 168 h [3]: > 50 µM
inhibition at 50 µM [1]: 50%
EC50 [2]: 20 µM
CC50 at 24 h [4]: > 50 µM

OC[C@H]1O[C@@H](n2cnc3c(NCc4ccc5ccc6cccc7ccc4c5c67)ncnc32)[C@H](O)[C@@H]1O
CC50 at 168 h [3]: 9 µM
inhibition at 50 µM [1]: 50%
EC50 [2]: 6 µM
CC50 at 24 h [4]: > 50 µM

OC[C@H]1O[C@@H](n2cnc3c(NC(c4ccccc4)(c4ccccc4)c4ccccc4)ncnc32)[C@H](O)[C@@H]1O
inhibition [1]: inactive
EC50 [2]: > 50 µM

CNc1ncnc2c1ncn2[C@@H]1O[C@H](CO)[C@@H](O)[C@H]1O
inhibition [1]: inactive
EC50 [2]: > 50 µM

C#CCNc1ncnc2c1ncn2[C@@H]1O[C@H](CO)[C@@H](O)[C@H]1O
inhibition [1]: inactive
EC50 [2]: > 50 µM

O=C(Nc1nc2c(ncn2[C@@H]2O[C@H](CO)[C@@H](O)[C@H]2O)c(=O)[nH]1)c1ccccc1
inhibition [1]: inactive
EC50 [2]: > 50 µM
